Legend:
[1] = molecular target: PDE1A3 (Homo sapiens, UniProt P54750); assay: PDE enzyme inhibition, radiometric assay; assay type: biochemical
How it was run: (§1)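 Recombinant human PDE enzymes (33 in the panel) were incubated in vitro with increasing concentrations of the test compound. Enzyme activity was measured radiometrically and IC50 values derived.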

[2] = molecular target: PDE1B (Homo sapiens, UniProt Q01064); assay: PDE enzyme inhibition, radiometric assay; assay type: biochemical
How it was run: as §1

[3] = molecular target: PDE1C (Homo sapiens, UniProt Q14123); assay: PDE enzyme inhibition, radiometric assay; assay type: biochemical
How it was run: as §1

[4] = molecular target: PDE2A3 (Homo sapiens, UniProt O00408); assay: PDE enzyme inhibition, radiometric assay; assay type: biochemical
How it was run: as §1

[5] = molecular target: PDE3A (Homo sapiens, UniProt Q14432); assay: PDE enzyme inhibition, radiometric assay; assay type: biochemical
How it was run: as §1

[6] = molecular target: PDE3B (Homo sapiens, UniProt Q13370); assay: PDE enzyme inhibition, radiometric assay; assay type: biochemical
How it was run: as §1

[7] = molecular target: PDE4A1 (Homo sapiens, UniProt P27815); assay: PDE enzyme inhibition, radiometric assay; assay type: biochemical
How it was run: as §1

[8] = molecular target: PDE4A4 (Homo sapiens, UniProt P27815); assay: PDE enzyme inhibition, radiometric assay; assay type: biochemical
How it was run: as §1

[9] = molecular target: PDE4B1 (Homo sapiens, UniProt Q07343); assay: PDE enzyme inhibition, radiometric assay; assay type: biochemical
How it was run: as §1

[10] = molecular target: PDE4B3 (Homo sapiens, UniProt Q07343); assay: PDE enzyme inhibition, radiometric assay; assay type: biochemical
How it was run: as §1

[11] = molecular target: PDE4C2 (Homo sapiens, UniProt Q08493); assay: PDE enzyme inhibition, radiometric assay; assay type: biochemical
How it was run: as §1

[12] = molecular target: PDE4D1 (Homo sapiens, UniProt Q08499); assay: PDE enzyme inhibition, radiometric assay; assay type: biochemical
How it was run: as §1

[13] = molecular target: PDE4D2 (Homo sapiens, UniProt Q08499); assay: PDE enzyme inhibition, radiometric assay; assay type: biochemical
How it was run: as §1

[14] = molecular target: PDE4D4 (Homo sapiens, UniProt Q08499); assay: PDE enzyme inhibition, radiometric assay; assay type: biochemical
How it was run: as §1

[15] = molecular target: PDE4D5 (Homo sapiens, UniProt Q08499); assay: PDE enzyme inhibition, radiometric assay; assay type: biochemical
How it was run: as §1

[16] = molecular target: PDE4D7 (Homo sapiens, UniProt Q08499); assay: PDE enzyme inhibition, radiometric assay; assay type: biochemical
How it was run: as §1

[17] = molecular target: PDE5A1 (Homo sapiens, UniProt O76074); assay: PDE enzyme inhibition, radiometric assay; assay type: biochemical
How it was run: as §1

[18] = molecular target: PDE5A2 (Homo sapiens, UniProt O76074); assay: PDE enzyme inhibition, radiometric assay; assay type: biochemical
How it was run: as §1

[19] = molecular target: PDE5A3 (Homo sapiens, UniProt O76074); assay: PDE enzyme inhibition, radiometric assay; assay type: biochemical
How it was run: as §1

[20] = molecular target: PDE6AB (Homo sapiens, UniProt P16499+P35913); assay: PDE enzyme inhibition, radiometric assay; assay type: biochemical
How it was run: as §1

[21] = molecular target: PDE6C (Homo sapiens, UniProt P51160); assay: PDE enzyme inhibition, radiometric assay; assay type: biochemical
How it was run: as §1

[22] = molecular target: PDE7A (Homo sapiens, UniProt Q13946); assay: PDE enzyme inhibition, radiometric assay; assay type: biochemical
How it was run: as §1

[23] = molecular target: PDE7B (Homo sapiens, UniProt Q9NP56); assay: PDE enzyme inhibition, radiometric assay; assay type: biochemical
How it was run: as §1

[24] = molecular target: PDE8A1 (Homo sapiens, UniProt O60658); assay: PDE enzyme inhibition, radiometric assay; assay type: biochemical
How it was run: as §1

[25] = molecular target: PDE11A1 (Homo sapiens, UniProt Q9HCR9); assay: PDE enzyme inhibition, radiometric assay; assay type: biochemical
How it was run: as §1

[26] = tested on: K562 cells; assay: cGMP induction in K562 cells; assay type: cell-based, human; conditions: 6 h
How it was run: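 Actively growing K562 cells were treated for 6 h with increasing concentrations of the test compound or hydroxyurea. cGMP was measured by non-radioactive enzyme immunoassay using the acetylation protocol, and protein by BCA assay. Data are means±Standard Errors.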

[27] = tested on: UT-7 cells; assay: HbF induction in UT-7 cells; assay type: cell-based, human; conditions: GM-CSF dependent erythroid line UT-7; data not shown
[28] = tested on: K562 cells; assay: Cytotoxicity in K562 cells; assay type: cell-based, human; conditions: end of 72-h culture
How it was run: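 Actively growing K562 cells were cultured for 72 h with increasing concentrations of the test compound. Terminal viability was scored by automated cell counting or trypan-blue exclusion, or by an ATP-based luminescence assay. Apoptosis was checked by Annexin V flow cytometry.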

[29] = tested on: HbSS-Townes mice; assay: HbSS-Townes vaso-occlusive crisis model; assay type: in vivo
[30] = tested on: erythroid cells from CD34+ progenitors of SCD patients; assay: HbF induction in SCD patient-derived erythroblasts; assay type: cell-based, human; conditions: 10 μM IMR-687, five days, n=9, P<0.01
How it was run: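 CD34⁺ progenitors came from the blood or bone marrow of nine SCD donors. Cells grew seven days with 15% BIT 9500, 2 mM L-glutamine, IL-3 (10 ng/mL), IL-6 and SCF (100 ng/mL). CD36⁺ cells were then isolated and grown five days with SCF, IL-3 and EPO (2 UI/mL) plus DMSO, 30 μM hydroxyurea or 10 μM test compound. HbF⁺ cells (%) and HbF MFI were read by PE-anti-HbF FACS, gated LiveDead⁻/GPA⁺/Band3⁺.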

[31] = Brain and plasma exposure in mice; assay type: in vivo, C57Bl/6J mice
[32] = tested on: mice; assay: Classical fear conditioning model of learning and memory; assay type: in vivo; conditions: similar dose of both PDE9i
[33] = tested on: rats; assay: Long-term toxicology study in normal rats; assay type: in vivo; conditions: data not shown
[34] = tested on: dogs; assay: Long-term toxicology study in dogs; assay type: in vivo
[35] = Genotoxicity
[36] = tested on: rodents; assay: Fertility and fetal development in rodents; assay type: in vivo
[37] = Locomotor activity and behavioral responses in toxicology studies; assay type: in vivo; conditions: data not shown

PDE7B, sequence (Q9NP56 whole entry): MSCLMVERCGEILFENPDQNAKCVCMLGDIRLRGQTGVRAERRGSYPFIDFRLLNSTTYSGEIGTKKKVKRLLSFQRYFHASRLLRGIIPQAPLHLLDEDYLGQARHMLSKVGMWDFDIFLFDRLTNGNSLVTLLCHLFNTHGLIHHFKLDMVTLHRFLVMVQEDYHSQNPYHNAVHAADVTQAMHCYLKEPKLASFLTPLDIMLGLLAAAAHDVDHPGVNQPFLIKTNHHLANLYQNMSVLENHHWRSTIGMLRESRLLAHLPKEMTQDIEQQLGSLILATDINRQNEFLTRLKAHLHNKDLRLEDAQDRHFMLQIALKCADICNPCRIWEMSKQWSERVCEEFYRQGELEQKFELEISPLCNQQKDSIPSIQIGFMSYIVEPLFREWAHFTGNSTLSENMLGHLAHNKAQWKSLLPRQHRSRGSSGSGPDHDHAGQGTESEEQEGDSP
PDE7A, sequence (Q13946 whole entry): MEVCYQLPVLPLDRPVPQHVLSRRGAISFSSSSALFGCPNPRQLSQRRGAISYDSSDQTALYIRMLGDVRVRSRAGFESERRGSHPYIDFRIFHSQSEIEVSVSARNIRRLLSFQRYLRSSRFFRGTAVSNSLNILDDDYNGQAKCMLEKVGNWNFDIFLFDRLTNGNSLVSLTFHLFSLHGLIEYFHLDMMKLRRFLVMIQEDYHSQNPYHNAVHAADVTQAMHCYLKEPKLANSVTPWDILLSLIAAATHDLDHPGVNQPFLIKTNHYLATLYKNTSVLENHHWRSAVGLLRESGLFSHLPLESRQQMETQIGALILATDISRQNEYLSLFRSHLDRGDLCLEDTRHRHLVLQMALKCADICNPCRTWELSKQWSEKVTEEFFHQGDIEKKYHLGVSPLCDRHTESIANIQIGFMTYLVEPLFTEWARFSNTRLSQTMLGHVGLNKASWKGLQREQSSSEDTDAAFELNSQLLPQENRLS
PDE4D2, sequence (Q08499 303-809): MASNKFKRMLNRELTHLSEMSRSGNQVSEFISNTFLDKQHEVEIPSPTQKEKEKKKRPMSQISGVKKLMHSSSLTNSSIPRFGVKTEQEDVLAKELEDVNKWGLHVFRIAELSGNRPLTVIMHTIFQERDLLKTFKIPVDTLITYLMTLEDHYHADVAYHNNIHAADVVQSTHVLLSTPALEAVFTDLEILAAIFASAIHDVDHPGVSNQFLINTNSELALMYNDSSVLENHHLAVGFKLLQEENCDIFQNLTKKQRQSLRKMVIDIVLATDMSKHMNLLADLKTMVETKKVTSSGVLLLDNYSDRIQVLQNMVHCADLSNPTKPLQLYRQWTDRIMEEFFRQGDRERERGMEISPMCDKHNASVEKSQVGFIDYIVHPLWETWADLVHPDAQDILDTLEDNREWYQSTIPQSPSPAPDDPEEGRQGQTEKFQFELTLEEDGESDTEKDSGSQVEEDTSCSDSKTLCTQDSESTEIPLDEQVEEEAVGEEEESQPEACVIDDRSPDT
PDE2A3, sequence (O00408 whole entry): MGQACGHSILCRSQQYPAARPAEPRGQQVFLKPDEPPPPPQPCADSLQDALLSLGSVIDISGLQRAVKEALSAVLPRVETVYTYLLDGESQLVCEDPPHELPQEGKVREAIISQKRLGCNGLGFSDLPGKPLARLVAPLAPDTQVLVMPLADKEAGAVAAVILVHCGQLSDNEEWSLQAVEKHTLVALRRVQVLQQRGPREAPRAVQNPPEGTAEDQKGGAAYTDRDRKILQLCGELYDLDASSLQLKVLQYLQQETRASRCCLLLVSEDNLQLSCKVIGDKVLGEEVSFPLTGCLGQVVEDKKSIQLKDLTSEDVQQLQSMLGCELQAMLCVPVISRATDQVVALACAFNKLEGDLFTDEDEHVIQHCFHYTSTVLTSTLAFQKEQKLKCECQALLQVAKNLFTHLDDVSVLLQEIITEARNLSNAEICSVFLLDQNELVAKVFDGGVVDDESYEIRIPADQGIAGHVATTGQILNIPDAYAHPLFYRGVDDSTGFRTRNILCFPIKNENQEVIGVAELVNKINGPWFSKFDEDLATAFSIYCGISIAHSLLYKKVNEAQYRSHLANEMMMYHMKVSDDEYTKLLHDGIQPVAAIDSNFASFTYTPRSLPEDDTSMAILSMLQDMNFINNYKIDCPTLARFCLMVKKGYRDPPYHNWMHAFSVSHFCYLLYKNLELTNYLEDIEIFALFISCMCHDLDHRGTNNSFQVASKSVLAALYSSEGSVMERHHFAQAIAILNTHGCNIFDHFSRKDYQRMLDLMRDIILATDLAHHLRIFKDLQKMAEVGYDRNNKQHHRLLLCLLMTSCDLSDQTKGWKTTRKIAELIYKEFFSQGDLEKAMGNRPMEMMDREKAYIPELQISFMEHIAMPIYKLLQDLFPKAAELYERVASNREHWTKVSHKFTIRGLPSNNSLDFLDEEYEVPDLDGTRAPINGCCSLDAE
PDE3B, sequence (Q13370 whole entry): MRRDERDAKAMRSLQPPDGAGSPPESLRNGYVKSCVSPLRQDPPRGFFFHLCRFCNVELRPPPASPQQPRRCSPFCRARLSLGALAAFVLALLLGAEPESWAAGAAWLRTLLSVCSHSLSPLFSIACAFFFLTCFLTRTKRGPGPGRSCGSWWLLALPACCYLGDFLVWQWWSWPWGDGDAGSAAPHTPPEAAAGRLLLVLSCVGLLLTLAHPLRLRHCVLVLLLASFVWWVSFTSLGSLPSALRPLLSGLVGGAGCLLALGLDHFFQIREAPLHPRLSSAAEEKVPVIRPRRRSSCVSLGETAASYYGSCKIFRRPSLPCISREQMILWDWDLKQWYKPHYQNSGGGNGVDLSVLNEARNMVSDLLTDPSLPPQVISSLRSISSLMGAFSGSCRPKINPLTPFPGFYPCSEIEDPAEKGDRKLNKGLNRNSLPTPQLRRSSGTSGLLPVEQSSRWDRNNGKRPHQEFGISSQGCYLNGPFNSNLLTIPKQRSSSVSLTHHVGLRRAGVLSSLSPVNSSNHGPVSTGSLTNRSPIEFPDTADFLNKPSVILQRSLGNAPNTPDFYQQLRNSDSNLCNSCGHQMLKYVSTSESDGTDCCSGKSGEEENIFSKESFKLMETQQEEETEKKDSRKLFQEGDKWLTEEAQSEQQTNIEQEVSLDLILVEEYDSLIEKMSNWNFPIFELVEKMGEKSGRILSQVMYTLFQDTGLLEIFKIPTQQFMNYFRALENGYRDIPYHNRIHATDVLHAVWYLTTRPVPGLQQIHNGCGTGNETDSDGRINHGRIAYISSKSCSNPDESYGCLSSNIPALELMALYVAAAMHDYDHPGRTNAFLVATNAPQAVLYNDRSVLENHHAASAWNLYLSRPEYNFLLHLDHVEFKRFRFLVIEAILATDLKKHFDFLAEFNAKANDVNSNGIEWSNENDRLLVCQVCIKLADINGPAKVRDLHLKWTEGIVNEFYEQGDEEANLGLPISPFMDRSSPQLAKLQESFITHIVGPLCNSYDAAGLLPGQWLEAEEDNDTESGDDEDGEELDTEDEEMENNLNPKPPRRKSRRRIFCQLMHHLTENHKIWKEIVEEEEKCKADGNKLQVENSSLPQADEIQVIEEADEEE
PDE4B1, sequence (Q07343 whole entry): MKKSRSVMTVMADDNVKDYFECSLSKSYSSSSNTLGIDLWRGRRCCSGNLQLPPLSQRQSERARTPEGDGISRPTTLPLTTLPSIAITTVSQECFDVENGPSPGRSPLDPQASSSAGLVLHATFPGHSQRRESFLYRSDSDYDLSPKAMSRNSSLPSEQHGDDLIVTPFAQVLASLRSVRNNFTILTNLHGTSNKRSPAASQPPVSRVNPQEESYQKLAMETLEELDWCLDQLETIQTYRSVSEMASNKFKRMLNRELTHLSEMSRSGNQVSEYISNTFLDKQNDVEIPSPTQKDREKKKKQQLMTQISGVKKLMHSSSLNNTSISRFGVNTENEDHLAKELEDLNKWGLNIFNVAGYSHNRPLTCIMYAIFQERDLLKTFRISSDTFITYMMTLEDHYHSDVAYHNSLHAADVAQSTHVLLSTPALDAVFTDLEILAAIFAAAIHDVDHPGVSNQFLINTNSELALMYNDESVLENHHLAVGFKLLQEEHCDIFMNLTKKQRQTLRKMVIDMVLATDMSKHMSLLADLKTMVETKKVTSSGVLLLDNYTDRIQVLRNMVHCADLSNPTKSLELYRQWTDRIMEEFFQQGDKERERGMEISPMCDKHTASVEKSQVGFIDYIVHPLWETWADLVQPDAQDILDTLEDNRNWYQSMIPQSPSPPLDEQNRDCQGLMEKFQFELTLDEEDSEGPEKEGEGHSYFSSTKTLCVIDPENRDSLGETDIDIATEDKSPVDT
PDE1B, sequence (Q01064 whole entry): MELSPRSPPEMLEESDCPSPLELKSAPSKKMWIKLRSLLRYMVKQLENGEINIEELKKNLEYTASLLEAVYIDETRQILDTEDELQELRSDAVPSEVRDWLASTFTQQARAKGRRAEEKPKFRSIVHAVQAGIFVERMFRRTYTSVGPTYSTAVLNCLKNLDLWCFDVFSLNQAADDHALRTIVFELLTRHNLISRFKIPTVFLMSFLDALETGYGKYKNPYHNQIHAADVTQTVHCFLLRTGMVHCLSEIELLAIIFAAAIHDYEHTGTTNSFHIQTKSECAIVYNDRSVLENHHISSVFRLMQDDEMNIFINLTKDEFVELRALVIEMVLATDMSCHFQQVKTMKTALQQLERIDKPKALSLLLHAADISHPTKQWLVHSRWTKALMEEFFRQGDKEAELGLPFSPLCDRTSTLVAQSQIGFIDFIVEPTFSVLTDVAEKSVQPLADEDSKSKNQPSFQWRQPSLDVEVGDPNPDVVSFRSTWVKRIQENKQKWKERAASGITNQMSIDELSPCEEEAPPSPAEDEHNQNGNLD

With `C[C@@H]1CN(Cc2ncccn2)C[C@H]1c1cn2c(C3CCOCC3)ncc2c(=O)[nH]1` [IMR-687] as the compound, how does the IC50 [1] read?
Its IC50 is 88.4 µM.

What about the IC50 [2] of the same compound?
Its IC50 is 8.48 µM.

And the IC50 [3]?
Its IC50 is 12.2 µM.

What about the IC50 [4] of the same compound?
The IC50 was over 100 µM.

And the IC50 [5]?
The IC50 was over 100 µM.

And the IC50 [6]?
The IC50 was over 100 µM.

What about the IC50 [7] of the same compound?
The IC50 was over 100 µM.

What about the IC50 [8] of the same compound?
The IC50 was over 100 µM.

What about the IC50 [9] of the same compound?
The IC50 was over 100 µM.

What about the IC50 [10] of the same compound?
The IC50 was over 100 µM.

And the IC50 [11]?
Its IC50 is over 100 µM.

What about the IC50 [12] of the same compound?
The IC50 was over 100 µM.

What about the IC50 [13] of the same compound?
Its IC50 is over 100 µM.

What about the IC50 [14] of the same compound?
The IC50 was over 100 µM.

What about the IC50 [15] of the same compound?
The IC50 was over 100 µM.

What about the IC50 [16] of the same compound?
The IC50 was over 100 µM.

What about the IC50 [17] of the same compound?
Its IC50 is over 100 µM.

What about the IC50 [18] of the same compound?
Its IC50 is 81.9 µM.

And the IC50 [19]?
Its IC50 is over 100 µM.

What about the IC50 [20] of the same compound?
Its IC50 is over 100 µM.

And the IC50 [21]?
Its IC50 is over 100 µM.

What about the IC50 [22] of the same compound?
The IC50 was over 100 µM.

What about the IC50 [23] of the same compound?
Its IC50 is over 100 µM.

And the IC50 [24]?
Its IC50 is over 100 µM.

And the IC50 [25]?
The IC50 was over 100 µM.

What about the cGMP induction [26] of the same compound?
The cGMP induction was “induced cGMP in a dosedependent manner”.

What about the HbF induction [27] of the same compound?
The HbF induction was “Induction of HbF by IMR-687 was observed”.

What about the “Cytotoxicity (cell counts)” value [28] of the same compound?
Its value is “not observed”.

And the microvascular stasis ([29]; 10 mg/kg/day for ten days, 1 h in normoxia, vehicle 33%, P<0.05)?
Its microvascular stasis is 20%.

And the microvascular stasis ([29]; 10 mg/kg/day for ten days, 4 h in normoxia, vehicle 16%, ns)?
The microvascular stasis was 14%.

And the microvascular stasis ([29]; 30 mg/kg/day for ten days, 4 h in normoxia, vehicle 16%, P<0.01)?
Its microvascular stasis is 7%.

What about the “percentage of F-cells (HbF positive)” value ([30]; DMSO control 13.3%) of the same compound?
The value was 21.9%.

And the “intensity of HbF staining (MFI)” value ([30]; control 6073±1217)?
Its value is 7813±1374.

And the “brain exposure levels lower than PF-04447943” value ([31]; C57Bl/6J mice, 10 mg/kg/day for five days)?
The value was 5 fold.

And the Kp at 5 days ([31]; C57Bl/6J, mouse, brain/plasma, 10 mg/kg/day)?
The Kp at 5 days was 0.07.

And the conditioned fear responses [32]?
The conditioned fear responses was “no effect”.

And the “peripheral WBC counts” value ([33]; normal rats, up to 6 months, super-physiological doses)?
Its value is “did not result in any reduction in peripheral WBC counts”.

And the “myelotoxicity, histological examination of bone marrow smears” value ([33]; rats)?
Its value is “did not demonstrate any myelotoxicity”.

What about the “myelotoxicity, histological examination of bone marrow smears” value ([34]; data not shown) of the same compound?
The value was “did not demonstrate any myelotoxicity”.

What about the “peripheral WBC counts” value ([34]; up to 9 months, oral daily 10, 25, or 50 mg/kg) of the same compound?
Its value is “did not result in any reduction in peripheral WBC counts”.

What about the genotoxicity [35] of the same compound?
Its genotoxicity is “not genotoxic”.

And the “impact on fertility or fetal development” value [36]?
Its value is “did not impact fertility or fetal development”.

And the “effect on locomotor activity or behavioral responses” value [37]?
The value was “no effect”.

From publication PMC7049346 (Haematologica, 2019)
